Reference: PMC4642656 (Journal of Ethnopharmacology, 2015)
Read-outs that look alike come from different tables or passages of the source.

Tests used:
Type in all cases: cell-based
[1] = test system: Plasmodium falciparum chloroquine-resistant (W2) strain; test: Antiplasmodial assay
Procedure, shortened: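 Asexual erythrocytic-stage P. falciparum W2 was kept in continuous in vitro culture. It was tested by modified semiautomated microdilution for inhibition of [G-3H]hypoxanthine incorporation. Cells were harvested onto glass-fibre filters and counted by liquid scintillation as cpm per well at each drug concentration, expressed as % of untreated controls. IC50 was taken from nonlinear regression of the dose-response curve.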

[2] = test system: Plasmodium falciparum chloroquine-sensitive (D6) strain; test: Antiplasmodial assay; conditions: for IC50: Plasmodium falciparum
[3] = test system: human larynx carcinoma (HEp2) cells; test: MTT cytotoxicity assay, HEp2 cells
[4] = test system: mouse breast cancer (4T1) cells; test: MTT cytotoxicity assay, 4T1 cells
[5] = Homo sapiens, HEp-2, 48 h, read-out: IC50 HEp2, HEp2 cells, MTT, 48 h
[6] = read-out: IC50 HEp2, HEp2 cells, MTT, 48 h
[7] = Mus musculus, 4T1, 48 h, read-out: IC50 4T1, 4T1 cells, MTT, 48 h
[8] = read-out: IC50 4T1, 4T1 cells, MTT, 48 h

SMILES | IC50 ([1]; W2, read-out: IC50 W2) [µM] | IC50 ([2]; D6, read-out: IC50 D6) [µM] | IC50 [3, 5] [µM] | IC50 [3, 6] [µM] | IC50 [4, 7] [µM] | IC50 [4, 8] [µM] | IC50 ([1]; W2, read-out: IC50 W2 (chloroquine)) [µM] | IC50 ([2]; D6, read-out: IC50 D6 (chloroquine)) [µM] | SI: selectivity index [IC50 vero/IC50 (D6)] ([2]; Table 1) | IC50 ([3]; read-out: IC50 HEp2, HEp2 cells, MTT, 48 h, listed as niloticin (8)) [µM]
CC(=O)O[C@@H]1C[C@H]2C(C)(C)C(=O)C=C[C@]2(C)[C@H]2CC[C@]3(C)C(=CC[C@H]3c3ccoc3)[C@@]21C [Azadirone (1), azadirone] | 29.6 ± 1 | 23.4 ± 0.2 | < 20 | 12.8 | < 20 | 14.4 |  |  |  | 
CCN(CC)CCCC(C)Nc1ccnc2cc(Cl)ccc12 (stereo not shown) [Chloroquine, reference compound] |  |  |  |  |  |  | 0.108 | 0.0077 | 5701 | 
CC(=O)O[C@H]1C[C@@H]2[C@@]3(C)CCC(=O)C(C)(C)[C@@H]3C[C@@H](O)[C@@]2(C)C2=CC[C@@H](c3ccoc3)[C@@]21C [Mzikonone (3), mzikonone] | 40.5 ± 3.7 | 36.6 ± 0.8 | 59.3 ± 1 |  | 38.8 ± 0.4 |  |  |  |  | 
C[C@H](C[C@@H](O)[C@@H]1OC1(C)C)[C@@H]1CC[C@]2(C)C3=CC[C@H]4C(C)(C)C(=O)CC[C@]4(C)[C@H]3CC[C@@]12C [Niloticin (8), niloticin] | 77 ± 5.7 | 48.2 ± 2.3 |  | 6.9 ± 0.6 | < 20 | 14.5 ± 0.5 |  |  |  | < 20
